Measured values published in ChEMBL document CHEMBL1667773, “Synthesis and antifungal activity of furo[2,3-f]quinolin-5-ols” (2011).
≈ marks a conversion by molar mass, not a printed value.

Experiments:
Pichia kudriavzevii = test: Antifungal activity against Candida krusei KCCM 11655 after 1 day by twofold broth dilution method; format: functional; conditions: KCCM 11655, 24 h
Summary of the method: (§1)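 Candida strains were tested by twofold serial broth dilution in modified Sabouraud dextrose broth at roughly 1 × 10⁵ cells/mL, held at 37 °C and read after one day. MIC was taken as the lowest agent concentration, against fluconazole and 5-fluorocytosine standards.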

Candida tropicalis = test: Antifungal activity against Candida tropicalis KCCM 50662 after 1 day by twofold broth dilution method; format: functional; conditions: KCCM 50662, 24 h; summary of the method: as §1
Cryptococcus neoformans = test: Antifungal activity against Cryptococcus neoformans KCCM 50564 after 1 day by twofold broth dilution method; conditions: KCCM 50564, 24 h
Candida albicans = test: Antifungal activity against Candida albicans KCCM 50235 after 1 day by twofold broth dilution method; format: functional; conditions: KCCM 50235, 24 h; summary of the method: as §1
Aspergillus flavus = test: Antifungal activity against Aspergillus flavus KCCM 11899 after 2 days by twofold broth dilution method; format: functional; conditions: KCCM 11899, 48 h
Summary of the method: (§2)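 Twofold broth dilution in modified Sabouraud dextrose broth. Inoculum about 1 × 10⁵ cells/mL. Incubated at 37 °C and read after two days. MIC taken as the lowest concentration of agent tested, with fluconazole and 5-fluorocytosine as reference agents.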

Aspergillus niger = test: Antifungal activity against Aspergillus niger KCTC 1231 after 2 days by twofold broth dilution method; format: functional; conditions: KCTC 1231, 48 h; summary of the method: as §2

Row | Structure (SMILES) | MIC (Pichia kudriavzevii) [µg/mL] | MIC (Candida tropicalis) [µg/mL] | MIC (Cryptococcus neoformans) [µg/mL] | MIC (Candida albicans) [µg/mL] | MIC (Aspergillus flavus) [µg/mL] | MIC (Aspergillus niger) [µg/mL]
1 | CCOC(=O)c1c(N)oc2c1c(Sc1cccc(Cl)c1)c(O)c1ncccc12 | 6.3 (≈ 15.2 µM) | 12.5 (≈ 30.1 µM) | 1.6 (≈ 3.86 µM) | 6.3 (≈ 15.2 µM) | 12.5 (≈ 30.1 µM) | 3.2 (≈ 7.71 µM)
2 | CCOC(=O)c1c(N)oc2c1c(Sc1ccc(F)c(F)c1)c(O)c1ncccc12 | 1.6 (≈ 3.84 µM) | 1.6 (≈ 3.84 µM) | 50 (≈ 120 µM) | 0.8 (≈ 1.92 µM) | 1.6 (≈ 3.84 µM) | 1.6 (≈ 3.84 µM)
3 | CCOC(=O)c1c(N)oc2c1c(Sc1ccc(F)cc1)c(O)c1ncccc12 | 50 (≈ 125 µM) | 50 (≈ 125 µM) | 50 (≈ 125 µM) | 50 (≈ 125 µM) | 6.3 (≈ 15.8 µM) | 50 (≈ 125 µM)
4 | CCOC(=O)c1c(N)oc2c1c(Sc1ccc(O)cc1)c(O)c1ncccc12 | 25 (≈ 63.1 µM) | 6.3 (≈ 15.9 µM) | 12.5 (≈ 31.5 µM) | 12.5 (≈ 31.5 µM) | 25 (≈ 63.1 µM) | 3.2 (≈ 8.07 µM)
5 | CCOC(=O)c1c(N)oc2c1c(Sc1cccc(C)c1)c(O)c1ncccc12 | 25 (≈ 63.4 µM) | 25 (≈ 63.4 µM) | 3.2 (≈ 8.11 µM) | 12.5 (≈ 31.7 µM) | 12.5 (≈ 31.7 µM) | 25 (≈ 63.4 µM)
6 | COC(=O)c1c(N)oc2c1c(C)c(O)c1ncccc12 | 25 (≈ 91.8 µM) | 6.3 (≈ 23.1 µM) | 25 (≈ 91.8 µM) | 0.8 (≈ 2.94 µM) | 3.2 (≈ 11.8 µM) | 12.5 (≈ 45.9 µM)
7 | CCOC(=O)c1c(N)oc2c1c(Br)c(O)c1ncccc12 | 6.3 (≈ 17.9 µM) | 6.3 (≈ 17.9 µM) | 25 (≈ 71.2 µM) | 12.5 (≈ 35.6 µM) | 6.3 (≈ 17.9 µM) | 6.3 (≈ 17.9 µM)
8 | CCOC(=O)c1c(N)oc2c1c(Sc1ccc(OC)cc1)c(O)c1ncccc12 | 6.3 (≈ 15.3 µM) | 6.3 (≈ 15.3 µM) | 25 (≈ 60.9 µM) | 6.3 (≈ 15.3 µM) | 12.5 (≈ 30.5 µM) | 3.2 (≈ 7.8 µM)
9 | OC(Cn1cncn1)(Cn1cncn1)c1ccc(F)cc1F [FLUCONAZOLE] | 12.5 (≈ 40.8 µM) | 6.3 (≈ 20.6 µM) | 6.3 (≈ 20.6 µM) | 50 (≈ 163 µM) | 25 (≈ 81.6 µM) | 12.5 (≈ 40.8 µM)
10 | CCOC(=O)c1c(N)oc2c1c(SC)c(O)c1ncccc12 | 50 (≈ 157 µM) | 12.5 (≈ 39.3 µM) | 6.3 (≈ 19.8 µM) | 12.5 (≈ 39.3 µM) | 50 (≈ 157 µM) | 50 (≈ 157 µM)
11 | CCOC(=O)c1c(N)oc2c1c(Sc1cccc(F)c1)c(O)c1ncccc12 | 50 (≈ 125 µM) | 50 (≈ 125 µM) | 50 (≈ 125 µM) | 50 (≈ 125 µM) | 12.5 (≈ 31.4 µM) | 25 (≈ 62.7 µM)
12 | COC(=O)c1c(N)oc2c1c(Br)c(O)c1ncccc12 | 25 (≈ 74.2 µM) | 6.3 (≈ 18.7 µM) | 12.5 (≈ 37.1 µM) | 50 (≈ 148 µM) | 25 (≈ 74.2 µM) | 25 (≈ 74.2 µM)
13 | CCOC(=O)c1c(N)oc2c1c(SCC)c(O)c1ncccc12 | > 50 | 25 (≈ 75.2 µM) | > 50 | 50 (≈ 150 µM) | 6.3 (≈ 19 µM) | 25 (≈ 75.2 µM)
14 | CCOC(=O)c1c(N)oc2c1c(Sc1ccc(Br)cc1)c(O)c1ncccc12 | 1.6 (≈ 3.48 µM) | 0.8 (≈ 1.74 µM) | 25 (≈ 54.4 µM) | 1.6 (≈ 3.48 µM) | 0.8 (≈ 1.74 µM) | 1.6 (≈ 3.48 µM)
15 | CCOC(=O)c1c(N)oc2c1c(Sc1ccc(C)cc1)c(O)c1ncccc12 | 50 (≈ 127 µM) | 12.5 (≈ 31.7 µM) | 12.5 (≈ 31.7 µM) | 6.3 (≈ 16 µM) | 50 (≈ 127 µM) | 3.2 (≈ 8.11 µM)
16 | Nc1ccc(O)c2ncccc12 | > 50 | 50 (≈ 312 µM) | > 50 | 50 (≈ 312 µM) | > 50 | 50 (≈ 312 µM)
17 | CCOC(=O)c1c(N)oc2c1c(Sc1ccccc1)c(O)c1ncccc12 | 3.2 (≈ 8.41 µM) | 1.6 (≈ 4.21 µM) | 25 (≈ 65.7 µM) | 3.2 (≈ 8.41 µM) | 3.2 (≈ 8.41 µM) | 3.2 (≈ 8.41 µM)
18 | Nc1nc(=O)[nH]cc1F [FLUCYTOSINE] | 3.2 (≈ 24.8 µM) | 3.2 (≈ 24.8 µM) | 6.3 (≈ 48.8 µM) | 3.2 (≈ 24.8 µM) | 1.6 (≈ 12.4 µM) | 3.2 (≈ 24.8 µM)
19 | Cc1ccc2cccnc2c1[N+](=O)[O-] | > 50 | > 50 | 50 (≈ 266 µM) | > 50 | > 50 | > 50
20 | CCOC(=O)c1c(N)oc2c1c(C)c(O)c1ncccc12 | 25 (≈ 87.3 µM) | 25 (≈ 87.3 µM) | 12.5 (≈ 43.7 µM) | 6.3 (≈ 22 µM) | 12.5 (≈ 43.7 µM) | > 50
21 | CCOC(=O)c1c(N)oc2c1c(Sc1ccc(C)c(C)c1)c(O)c1ncccc12 | 25 (≈ 61.2 µM) | 12.5 (≈ 30.6 µM) | 12.5 (≈ 30.6 µM) | 25 (≈ 61.2 µM) | 6.3 (≈ 15.4 µM) | 12.5 (≈ 30.6 µM)
22 | CCOC(=O)c1c(N)oc2c1c(Cl)c(O)c1ncccc12 | 6.3 (≈ 20.5 µM) | 50 (≈ 163 µM) | 25 (≈ 81.5 µM) | > 50 | > 50 | > 50
23 | CCOC(=O)c1c(N)oc2c1c(Sc1ccc(Cl)cc1)c(O)c1ncccc12 | 1.6 (≈ 3.86 µM) | 0.8 (≈ 1.93 µM) | 25 (≈ 60.3 µM) | 0.8 (≈ 1.93 µM) | 3.2 (≈ 7.71 µM) | 3.2 (≈ 7.71 µM)
